Laboratory results published in ChEMBL document CHEMBL1125023, “Flexible N-methyl-4-phenyl-1,2,3,6-tetrahydropyridine analogues: synthesis and monoamine oxidase catalyzed bioactivation” (J Med Chem, 1990).

Tests used:
Monoamine oxidase [1] = target: T1, Monoamine oxidase (Rattus norvegicus, UniProt P19643+P21396); test: (§1) Kinetic constant (Km) determined in rat brain mitochondria
T1 sequence (P19643 whole entry): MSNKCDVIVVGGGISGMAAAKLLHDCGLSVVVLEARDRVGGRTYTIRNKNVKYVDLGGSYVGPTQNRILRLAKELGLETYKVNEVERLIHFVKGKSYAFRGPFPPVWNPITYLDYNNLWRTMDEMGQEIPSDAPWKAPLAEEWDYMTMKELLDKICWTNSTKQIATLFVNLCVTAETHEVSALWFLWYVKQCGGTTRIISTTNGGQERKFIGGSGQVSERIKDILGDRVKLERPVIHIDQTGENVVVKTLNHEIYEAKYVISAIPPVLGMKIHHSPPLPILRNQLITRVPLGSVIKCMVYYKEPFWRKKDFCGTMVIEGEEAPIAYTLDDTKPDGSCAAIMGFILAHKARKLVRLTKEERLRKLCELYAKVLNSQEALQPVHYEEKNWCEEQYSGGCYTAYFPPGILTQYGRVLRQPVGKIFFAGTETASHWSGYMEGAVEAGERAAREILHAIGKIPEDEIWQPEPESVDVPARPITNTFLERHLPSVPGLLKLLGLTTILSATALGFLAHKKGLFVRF
T1 sequence (P21396 whole entry): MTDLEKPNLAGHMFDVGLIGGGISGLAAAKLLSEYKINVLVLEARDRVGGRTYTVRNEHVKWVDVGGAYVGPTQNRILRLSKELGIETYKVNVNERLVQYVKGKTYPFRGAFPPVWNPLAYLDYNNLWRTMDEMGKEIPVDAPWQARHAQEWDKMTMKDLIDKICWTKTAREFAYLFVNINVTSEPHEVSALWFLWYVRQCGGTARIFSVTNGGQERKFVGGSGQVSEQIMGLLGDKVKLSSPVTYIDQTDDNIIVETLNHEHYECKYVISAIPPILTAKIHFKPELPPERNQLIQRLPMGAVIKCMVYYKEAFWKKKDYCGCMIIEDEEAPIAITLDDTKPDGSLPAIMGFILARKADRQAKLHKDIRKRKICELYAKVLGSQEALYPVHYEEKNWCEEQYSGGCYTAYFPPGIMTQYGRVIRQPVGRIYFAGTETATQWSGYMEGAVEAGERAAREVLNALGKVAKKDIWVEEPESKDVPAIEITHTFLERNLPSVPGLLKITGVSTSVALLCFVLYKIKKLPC
Procedure, shortened: (§2)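 Mitochondria from rat brain were isolated by differential centrifugation with a Ficoll gradient, lysed in pH 7.4 phosphate buffer with sodium azide, and diluted to 400–800 μg protein/mL. Incubations at 37 °C for 30 min used seven substrate concentrations from 0.0125 to 1 mM, plus 2 and 4 mM for poor substrates. H2O2 was read with ABTS–horseradish peroxidase. Km and Vmax came from Lineweaver-Burk plots: three days, duplicates, mean of six ± SD.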

Monoamine oxidase [2] = target: T1, Monoamine oxidase; test: Ratio of Kinetic constants (Km vs. Vmax).; format: protein assay
Monoamine oxidase [3] = target: T1, Monoamine oxidase; test: Kinetic constant (Vmax) determined in rat brain mitochondria.; procedure, shortened: as §2
Rattus norvegicus [4] = organism: Rattus norvegicus; test: as §1; format: functional; procedure, shortened: as §2
[5] = tested on: Monoamine oxidase (Rattus norvegicus); test: Percent inhibition of MAO-catalyzed oxidation in rat brain mitochondria induced by pargyline
Rattus norvegicus [6] = organism: Rattus norvegicus; test: Tested for pargyline-induced inhibition of MAO-catalyzed oxidation in rat brain mitochondria (Specific inhibitor = Pargyline hydrochloride at 2.5 uM) (Control = 17.95); format: functional
Rattus norvegicus [7] = organism: Rattus norvegicus; test: Tested for pargyline-induced inhibition of MAO-catalyzed oxidation in rat brain mitochondria (Specific inhibitor = Pargyline hydrochloride at 2.5 uM) (Control = 28.60); format: functional
Rattus norvegicus [8] = organism: Rattus norvegicus; test: Tested for pargyline-induced inhibition of MAO-catalyzed oxidation in rat brain mitochondria (Specific inhibitor = Pargyline hydrochloride at 2.5 uM) (Control = 31.40); format: functional
Rattus norvegicus [9] = organism: Rattus norvegicus; test: Tested for pargyline-induced inhibition of MAO-catalyzed oxidation in rat brain mitochondria (Specific inhibitor = Pargyline hydrochloride at 2.5 uM) (Control = 18.87); format: functional
Rattus norvegicus [10] = organism: Rattus norvegicus; test: Tested for pargyline-induced inhibition of MAO-catalyzed oxidation in rat brain mitochondria (Specific inhibitor = Pargyline hydrochloride at 2.5 uM) (Control = 19.20); format: functional
Monoamine oxidase [11] = target: T1, Monoamine oxidase; test: as §1; remark: listed apart in the source
Procedure, shortened: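 Rat brain mitochondria (Ficoll gradient, lysed in phosphate buffer pH 7.4 with azide) at 400–800 μg protein/mL. Incubated 30 min at 37 °C with substrate at 0.0125–1 mM, plus 2 and 4 mM for poor substrates. H2O2 read by ABTS–horseradish peroxidase against a standard curve. Km by Lineweaver-Burk; three separate days in duplicate, mean of six ± SD.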

Monoamine oxidase [12] = target: T1, Monoamine oxidase; test: Tested for pargyline-induced inhibition of MAO-catalyzed oxidation in rat brain mitochondria (Specific inhibitor = Pargyline hydrochloride at 2.5 uM) (Control = 16.58); format: functional
Rattus norvegicus [13] = organism: Rattus norvegicus; test: Tested for pargyline-induced inhibition of MAO-catalyzed oxidation in rat brain mitochondria (Specific inhibitor = Pargyline hydrochloride at 2.5 uM) (Control = 33.85); format: functional
Rattus norvegicus [14] = organism: Rattus norvegicus; test: Tested for pargyline-induced inhibition of MAO-catalyzed oxidation in rat brain mitochondria (Specific inhibitor = Pargyline hydrochloride at 2.5 uM) (Control = 30.65); format: functional

Row | SMILES | Km (Monoamine oxidase [1]) | Ratio (Monoamine oxidase [2]) | Vmax (Monoamine oxidase [3]) | Km (Rattus norvegicus [4]) | also measured
1 | COc1ccc(CC2=CCN(C)CC2)cc1 | 24.8 µM | 7.87 | 18000000 (nM of H202) min-1 (ug of protein)-1 |  | 
2 | CN1CC=C(CCc2cccc(Cl)c2)CC1 | 20.8 µM | 4.44 | 6477000 (nM of H202) min-1 (ug of protein)-1 |  | 
3 | Cc1ccc(CC2=CCN(C)CC2)cc1 | 15.9 µM | 5.17 | 8.1e+06 (nM of H202) min-1 (µg of protein)-1 |  | 
4 | CN1CC=C(CCc2ccccc2)CC1 |  | 3.74 | 38533000 (nM of H202) min-1 (ug of protein)-1 | 119 µM | Inhibition [5]: 54%; Inhibition ((nM of H202) min-1 (ug of protein)-1) (Rattus norvegicus [6]): 8.22
5 | CN1CC=C(Cc2ccc(I)cc2)CC1 | 36.1 µM | 2.38 | 6290000 (nM of H202) min-1 (ug of protein)-1 |  | 
6 | NCc1ccccc1 [BENZYLAMINE] | 169 µM |  | 33600000 (nM of H202) min-1 (ug of protein)-1 |  | 
7 | CN1CC=C(Cc2cccc3ccccc23)CC1 |  | 5.03 | 38233000 (nM of H202) min-1 (ug of protein)-1 | 76.5 µM | Inhibition [5]: 8%; Inhibition ((nM of H202) min-1 (ug of protein)-1) (Rattus norvegicus [7]): 26.4
8 | CC(C1=CCN(C)CC1)c1ccccc1 (stereo not given) | 70.2 µM | 1.26 | 4187000 (nM of H202) min-1 (ug of protein)-1 |  | 
9 | CN1CC=C(Cc2ccccc2)CC1 |  | 9.36 | 39800000 (nM of H202) min-1 (ug of protein)-1 | 44.4 µM | Inhibition ((nM of H202) min-1 (ug of protein)-1) (Rattus norvegicus [8]): 3.71
10 | CN1CC=C(Cc2ccc(Cl)cc2)CC1 |  | 5.15 | 23900000 (nM of H202) min-1 (ug of protein)-1 | 49.4 µM | Inhibition ((nM of H202) min-1 (ug of protein)-1) (Rattus norvegicus [9]): 10.3
11 | Cc1ccccc1CC1=CCN(C)CC1 |  | 3.71 | 21933000 (nM of H202) min-1 (ug of protein)-1 | 58.8 µM | Inhibition ((nM of H202) min-1 (ug of protein)-1) (Rattus norvegicus [10]): 9.24
12 | CN1CC=C(c2ccccc2)CC1 |  |  | 27033000 (nM of H202) min-1 (ug of protein)-1 |  | Km (Monoamine oxidase [11]): 134 µM; Inhibition (Monoamine oxidase [12]): 0 (nM of H202) min-1 (ug of protein)-1
13 | CN1CC=C(/C=C/c2cccc(Br)c2)CC1 | 187 µM | 0.565 | 2690000 (nM of H202) min-1 (ug of protein)-1 |  | 
14 | CN1CC=C(Cc2cccs2)CC1 |  | 9.86 | 38133000 (nM of H202) min-1 (ug of protein)-1 | 42.2 µM | Inhibition [5]: 68%; Inhibition ((nM of H202) min-1 (ug of protein)-1) (Rattus norvegicus [13]): 10.9
15 | CN1CC=C(Cc2ccc(O)cc2)CC1 | 363 µM | 0.38 | 9850000 (nM of H202) min-1 (ug of protein)-1 |  | 
16 | CN1CC=C(C(Oc2ccc(Br)cc2)c2ccccc2)CC1 (stereo not given) | 57.2 µM | 0.74 | 3137000 (nM of H202) min-1 (ug of protein)-1 |  | 
17 | Cc1cccc(CC2=CCN(C)CC2)c1 |  | 6.95 | 45533000 (nM of H202) min-1 (ug of protein)-1 | 77.1 µM | Inhibition ((nM of H202) min-1 (ug of protein)-1) (Rattus norvegicus [14]): 9.49
